Data set [1] relates to Trypanosoma brucei rhodesiense. The experiment in a line: Antiprotozoal activity against trypomastigote form of Trypanosoma brucei rhodesiense STIB 900 assessed as parasite growth inhibition. Format: functional, organism-based.
In data set [2] the test system is Leishmania tarentolae. As to the kind of experiment: Antiprotozoal activity against promastigote form of Leishmania tarentolae P10 assessed as parasite growth inhibition after 48 hrs by MTT assay. Format: functional, organism-based. The following applies: P10, 48 h. In short, it runs like this:
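Promastigotes of nonpathogenic lizard-infecting L. tarentolae strain P10, cultured in hemin-supplemented BHI medium; IC50 determined.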

Data set [3] concerns L6. As to the kind of experiment: Cytotoxicity against rat L6 cells. The data set is classed as cell-based. In short, it runs like this:
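L6 rat skeletal myoblasts; cytotoxicity IC50 determined at the Swiss Tropical and Public Health Institute by an earlier standard protocol.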

Data set [4] is described as follows: Selectivity index, ratio of IC50 for rat L6 cells to ratio of IC50 for axenic amastigote form of Leishmania donovani MHOM/ET/67/L82. The data set is classed as toxicity, cell-based. The following applies: read-out: Selectivity Index.
Data set [5] is described as follows: Selectivity index, ratio of IC50 for rat L6 cells to ratio of IC50 for trypomastigote form of Trypanosoma brucei rhodesiense STIB 900. Format: toxicity, cell-based. The following applies: read-out: Selectivity Index.
The test system of data set [6] is Leishmania donovani. The experiment in a line: Antiprotozoal activity against axenic amastigote form of Leishmania donovani MHOM/ET/67/L82 assessed as parasite growth inhibition. Format: functional, organism-based.
Data set [7] relates to Trypanosoma cruzi. As to the kind of experiment: Antiprotozoal activity against intracellular amastigote form of Trypanosoma cruzi Tulahuen C4 assessed as parasite growth inhibition. Format: functional, organism-based.
The nature of data set [8]: Selectivity index, ratio of IC50 for rat L6 cells to ratio of IC50 for chloroquine/pyrimethamine-resistant erythrocytic form of Plasmodium falciparum K1. Format: toxicity, cell-based. The following applies: read-out: Selectivity Index.
For data set [9], the system named is Plasmodium falciparum. The experiment in a line: Antiprotozoal activity against chloroquine/pyrimethamine-resistant erythrocytic form of Plasmodium falciparum K1 assessed as parasite growth inhibition. Format: functional, organism-based.

As for `COc1cc2c(cc1C(C)OC/C=C/c1ccccc1)C=CC(C)(C)O2` (configuration not stated), the IC50 was determined as 94.7 µM in [1]; 0.86 µM in [2]; 64.4 µM in data set [3]; 23 µM in data set [6]; 73 µM in data set [7]. For the same compound, the selectivity ratio in [4] was determined as 2.8; in [5], 0.68.

`COc1cc2c(cc1C(C)NC(=O)/C=C/c1ccccc1)C=CC(C)(C)O2` (configuration not stated): the half-inhibitory concentration (IC50) in [1] was found to be 35.9 µM; in data set [2], 1.78 µM; in [3], 107 µM; in data set [6] it was 26.3 µM; in data set [7], 23.1 µM. Moreover, the results for the selectivity ratio in data set [4] and in data set [5] were 4.1 and 2.99, respectively.

Regarding `COc1cc2c(cc1C(C)N[C@H](C)c1ccccc1)C=CC(C)(C)O2` (some centres not stated), the figures for the selectivity ratio in [8] and in data set [5] were 22.1 and 7.85, respectively. Further, the IC50 in [1] came out at 2.02 µM; in data set [2], 8.61 µM; in data set [3], 15.9 µM; in data set [9], 720 nM.

As for `COc1cc2c(cc1C(C)N[C@@H](C)c1ccccc1)C=CC(C)(C)O2` (some centres not stated), the selectivity ratio in [8] is 44.4; in data set [5], 3.23. The IC50 amounted to 5.1 µM in [1], 9.01 µM in data set [2], 16.5 µM in data set [3] and 370 nM in [9].

With `CCCCNC(C)c1cc2c(cc1OC)OC(C)(C)C=C2` (configuration not stated), the selectivity ratio in [8] amounted to 12.6; in data set [5] it was 6.41. For the same compound, the IC50 worked out at 8.19 µM in data set [1]; 6.25 µM in [2]; 52.5 µM in [3]; 4180 nM in [9]; 25.2 µM in data set [7].

As for `CCN(CC)CCCC(C)NC(C)c1cc2c(cc1OC)OC(C)(C)C=C2` (configuration not stated), the selectivity ratio worked out at 17.5 in data set [8] and 22.5 in [5]. Also, the half-maximal inhibitory concentration (IC50) amounted to 1.86 µM in data set [1]; 3.24 µM in [2]; 41.9 µM in [3]; 2390 nM in data set [9]; 35.5 µM in [7].

As for `COc1cc2c(cc1C(C)NCc1ccccc1)CCC(C)(C)O2` (configuration not stated), the selectivity ratio in data set [8] worked out at 10.1; in data set [4], 4.1; in data set [5] it was 3.08. The IC50 in data set [1] came to 4.98 µM; in data set [2] it was 270 µM; in data set [3], 15.3 µM; in data set [9] it was 1510 nM; in data set [6] it was 3.7 µM; in [7], 13.3 µM.

Turning to `COc1cc2c(cc1C(C)NCCc1ccccc1)CCC(C)(C)O2` (configuration not stated), the selectivity ratio was 5.8 in data set [8], 8.4 in data set [4] and 3.48 in data set [5]. The IC50 in data set [1] is 4.15 µM; in data set [2], 126 µM; in data set [3], 14.5 µM; in data set [9] it was 2490 nM; in data set [6] it was 1.73 µM; in data set [7], 12.1 µM.

As for `COc1cc2c(cc1C(C)NCCCc1ccccc1)CCC(C)(C)O2` (configuration not stated), the figures for the selectivity ratio in [8] and in [5] were 1.23 and 1.15, respectively. Moreover, the IC50 in data set [1] is 2.27 µM; in [2] it was 129 µM; in [3] it was 2.63 µM; in [9], 2130 nM; in data set [7], 5.35 µM.

Turning to `COc1cc2c(cc1C(C)NCCCCc1ccccc1)CCC(C)(C)O2` (configuration not stated), the selectivity ratio in [8] came to 3.94; in [4], 9.3; in data set [5], 2.87. Further, the IC50 was found to be 1.84 µM in data set [1]; 90.6 µM in data set [2]; 5.28 µM in data set [3]; 1340 nM in data set [9]; 0.57 µM in [6]; 5.03 µM in data set [7].

Consider `CCCCNC(C)c1cc2c(cc1OC)OC(C)(C)CC2` (configuration not stated), for which the figures for the selectivity ratio in [8], in data set [4] and in [5] were 18.3, 5.5 and 7.54, respectively. The IC50 in [1] was determined as 7.82 µM; in data set [3] it was 59 µM; in data set [9] it was 3220 nM; in data set [6] it was 10.8 µM; in data set [7] it was 38.4 µM.

The values above are taken from ChEMBL document CHEMBL2434884, “Natural product derived antiprotozoal agents: synthesis, biological evaluation, and structure-activity relationships of novel chromene and chromane derivatives” (J Med Chem, 2013).
